Measured values published in ChEMBL document CHEMBL1649344, “Abyssomicin I, a modified polycyclic polyketide from Streptomyces sp. CHI39” (2010).
Converted amounts (≈) assume the structure as drawn. The source made the active and inactive calls. The rule behind the calls is not given here.

Legend:
[1] = tested on: Bacillus subtilis; experiment: Antimicrobial activity against Bacillus subtilis PCI219 at 100 uM after 20 hrs; type: functional, organism-based
Method in brief: (§1)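 Broth microdilution in Mueller Hinton broth. Test bacteria are pre-grown 20 h at 30 °C on a reciprocal shaker, pelleted, and resuspended in saline at 1 × 10^5 cells/mL. Each well holds medium, cell suspension (1:10 of the well volume) and sample in DMSO. Plates are incubated 20 h at 30 °C, then growth is read as absorbance at 650 nm.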

[2] = tested on: Escherichia coli; experiment: Antimicrobial activity against Escherichia coli NIH-JC2 at 100 uM after 20 hrs; type: functional, organism-based
Method in brief: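 E. coli is grown in Mueller Hinton broth for 20 h at 30 °C with shaking, spun down, and brought to 1 × 10^5 cells/mL in saline. This suspension is mixed in wells with medium and DMSO sample solution. The plate is incubated 20 h at 37 °C and growth is read at 650 nm.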

[3] = tested on: Micrococcus luteus; experiment: Antimicrobial activity against Micrococcus luteus ATCC 9343 at 100 uM after 20 hrs; type: functional, organism-based; method in brief: as §1
[4] = tested on: Staphylococcus aureus; experiment: Antimicrobial activity against Staphylococcus aureus IFO12732 at 100 uM after 20 hrs; type: functional, organism-based; method in brief: as §1
[5] = tested on: Candida albicans; experiment: Antimicrobial activity against Candida albicans IFO1594 at 100 uM after 20 hrs; type: functional, organism-based
Method in brief: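 C. albicans is cultured in yeast nitrogen base with 2% glucose for 20 h at 30 °C, harvested, and suspended in saline at 1 × 10^5 cells/mL. The suspension is combined in wells with the same medium and sample in DMSO. After 20 h at 30 °C, absorbance at 650 nm gives growth.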

[6] = tested on: Micrococcus luteus; experiment: Antimicrobial activity against Micrococcus luteus ATCC 9343 after 20 hrs; type: functional; conditions: ATCC 9343, 20 h; method in brief: as §1
[7] = tested on: Staphylococcus aureus; experiment: Antimicrobial activity against Staphylococcus aureus IFO12732 after 20 hrs; type: functional; conditions: IFO12732, 20 h; method in brief: as §1
[8] = tested on: Bacillus subtilis; experiment: Antimicrobial activity against Bacillus subtilis PCI219 after 20 hrs; type: functional; conditions: PCI219, 20 h; method in brief: as §1

MIC [6] [µg/mL] | MIC [7] [µg/mL] | MIC [8] [µg/mL] | SMILES | Activity [1] | Activity [2] | Activity [3] | Activity [4] | Activity [5]
– | – | – | C[C@@H]1CCC(=O)C2=C3O[C@@]4(C)[C@H](C)C[C@@]3(OC2=O)[C@H](/C=C/[C@H]1O)[C@H]4O | inactive | inactive | inactive | inactive | inactive
29 (≈ 83.7 µM) | 29 (≈ 83.7 µM) | 29 (≈ 83.7 µM) | C[C@@H]1CCC(=O)C2=C3O[C@@]4(C)[C@H](C)C[C@@]3(OC2=O)[C@H](/C=C/C1=O)[C@H]4O | – | inactive | – | – | inactive
